Experimental data: PMC2943143 (Biochemical pharmacology, 2010)

Key:
calf pol α = target: T1, calf pol α (Bos taurus, UniProt A0AAA9TD94); experiment: Pol assay, calf pol α; assay type: biochemical; conditions: for Ki: pol α, Dixon plot
T1 sequence (A0AAA9TD94 1-1441): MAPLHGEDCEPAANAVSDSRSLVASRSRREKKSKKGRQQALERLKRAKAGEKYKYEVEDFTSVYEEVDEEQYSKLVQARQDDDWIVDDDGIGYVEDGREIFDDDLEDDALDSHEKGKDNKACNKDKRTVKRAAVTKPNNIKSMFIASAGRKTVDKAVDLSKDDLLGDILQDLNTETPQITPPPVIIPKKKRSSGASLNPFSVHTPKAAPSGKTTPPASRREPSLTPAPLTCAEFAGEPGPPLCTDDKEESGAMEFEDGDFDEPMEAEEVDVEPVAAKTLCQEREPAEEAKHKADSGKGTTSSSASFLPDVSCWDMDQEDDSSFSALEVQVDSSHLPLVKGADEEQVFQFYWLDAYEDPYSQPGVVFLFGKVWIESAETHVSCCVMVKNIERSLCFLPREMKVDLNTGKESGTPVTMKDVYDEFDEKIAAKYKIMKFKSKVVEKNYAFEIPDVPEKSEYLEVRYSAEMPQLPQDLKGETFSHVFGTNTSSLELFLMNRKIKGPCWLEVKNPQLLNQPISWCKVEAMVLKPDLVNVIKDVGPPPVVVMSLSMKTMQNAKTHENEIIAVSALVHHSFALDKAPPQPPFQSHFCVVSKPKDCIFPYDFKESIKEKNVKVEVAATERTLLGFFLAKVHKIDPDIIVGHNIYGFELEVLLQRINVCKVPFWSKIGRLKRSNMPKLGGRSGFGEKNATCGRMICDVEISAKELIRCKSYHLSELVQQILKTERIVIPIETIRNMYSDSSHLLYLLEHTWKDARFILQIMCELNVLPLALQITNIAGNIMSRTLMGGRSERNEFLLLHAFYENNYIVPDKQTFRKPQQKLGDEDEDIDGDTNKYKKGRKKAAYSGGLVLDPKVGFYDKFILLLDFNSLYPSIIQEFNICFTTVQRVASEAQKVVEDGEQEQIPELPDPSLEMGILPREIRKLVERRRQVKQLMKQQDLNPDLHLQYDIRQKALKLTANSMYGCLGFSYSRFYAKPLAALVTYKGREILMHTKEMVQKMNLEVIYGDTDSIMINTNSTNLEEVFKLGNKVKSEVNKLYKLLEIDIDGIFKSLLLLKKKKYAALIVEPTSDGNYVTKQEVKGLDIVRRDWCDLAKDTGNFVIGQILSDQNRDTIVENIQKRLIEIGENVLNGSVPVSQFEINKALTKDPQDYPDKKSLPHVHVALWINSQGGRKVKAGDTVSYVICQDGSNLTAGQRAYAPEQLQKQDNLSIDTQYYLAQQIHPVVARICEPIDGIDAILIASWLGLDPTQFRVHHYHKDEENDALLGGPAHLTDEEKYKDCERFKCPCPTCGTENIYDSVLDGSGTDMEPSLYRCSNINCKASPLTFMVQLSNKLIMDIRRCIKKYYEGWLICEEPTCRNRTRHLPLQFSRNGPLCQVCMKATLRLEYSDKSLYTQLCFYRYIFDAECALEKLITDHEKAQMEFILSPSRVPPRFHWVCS
Procedure, shortened: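 Test compound was dissolved in DMSO and sonicated 30 s. It was preincubated with enzyme (0.05 unit final) in 50 mM Tris-HCl pH 7.5, 1 mM DTT, 50% glycerol and 0.1 mM EDTA at 0 °C for 10 min. This was added to each enzyme's standard reaction mix with poly(dA)/oligo(dT)18 (A/T = 2/1) template-primer and dTTP substrate, then incubated at 37 °C for 60 min. Activity is given as % of inhibitor-free control.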

[1] = test system: mouse Lewis lung cancer allografts; conditions: dose-dependent in the range of 4 and 20 mg/kg, syngenic mice; cited from earlier work

SMILES: O=C(OC[C@H]1O[C@@H](OC(=O)c2cc(O)c(O)c(O)c2)[C@H](OC(=O)c2cc(O)c(O)c(O)c2)[C@@H](OC(=O)c2cc(O)c(O)c(O)c2)[C@@H]1OC(=O)c1cc(O)c(O)c(O)c1)c1cc(O)c(O)c(O)c1 [PGG, 1,2,3,4,6-penta-O-galloyl-β-D-glucose]
- apparent Vmax of pol α, DNA template-primer, decreased to (calf pol α; 5 nM PGG): 32.2%
- apparent Vmax of pol α, DNA template-primer, decreased to (calf pol α; 10 nM PGG): 18.9%
- apparent Vmax of pol α, DNA template-primer, decreased to (calf pol α; 15 nM PGG): 13.6%
- apparent Vmax of pol α for the dNTP substrate (calf pol α; 15 nM PGG (29.2 without PGG)): 3.77 pmol/h
- effect on pol α activity (calf pol α; 100 and 1,000 nM PGG, Fig. 1C): significantly inhibit
- IC50 (calf pol α; IC50, pol α, poly(dA)/oligo(dT)18 and dTTP, 0.05 unit enzyme): 13 nM
- Ki (calf pol α; for the DNA template-primer): 2.5 nM
- Ki (calf pol α; for the dNTP substrate): 2.2 nM
- Mode of Inhibition, pol α, DNA template-primer (calf pol α; Lineweaver-Burk plots): Non-competitive for DNA template-primer
- Mode of Inhibition, pol α, dNTP (calf pol α; Lineweaver-Burk plots): Non-competitive for dNTP
- effect of 0.05% NP-40 on the inhibitory effect on pol α (calf pol α; PGG 10 and 100 nM, supplemental Table S1): not reversed
- effect of poly(rC) or BSA on the inhibitory effect on pol α (calf pol α; poly(rC) 50 μM, BSA 200 μg/ml): neither poly(rC) nor BSA influenced
- in vivo growth of Lewis lung cancer allografts [1]: suppresses
